Screens deposited in PubChem BioAssay by several laboratories.
In the library only some 2.6% were active in any assay of this set; here they are far more common.
NR2E3 ag-1: activates human photoreceptor nuclear receptor NR2E3; Q9Y5X4; inhibition of corepressor binding, % at 4.78 µM; GST-NR2E3/biotin-RetCOR TR-FRET, 1536-well; 320,000 tested, 0.12% active;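 active means percent inhibition above the cutoff of mean plus 3 SD of all tested compounds, set per screening campaign, cut at about 20% in these data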;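 further: 0% = DMSO wells and 100% = biotin wells as full block of FRET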
Target sequence (Q9Y5X4 whole entry, looked up): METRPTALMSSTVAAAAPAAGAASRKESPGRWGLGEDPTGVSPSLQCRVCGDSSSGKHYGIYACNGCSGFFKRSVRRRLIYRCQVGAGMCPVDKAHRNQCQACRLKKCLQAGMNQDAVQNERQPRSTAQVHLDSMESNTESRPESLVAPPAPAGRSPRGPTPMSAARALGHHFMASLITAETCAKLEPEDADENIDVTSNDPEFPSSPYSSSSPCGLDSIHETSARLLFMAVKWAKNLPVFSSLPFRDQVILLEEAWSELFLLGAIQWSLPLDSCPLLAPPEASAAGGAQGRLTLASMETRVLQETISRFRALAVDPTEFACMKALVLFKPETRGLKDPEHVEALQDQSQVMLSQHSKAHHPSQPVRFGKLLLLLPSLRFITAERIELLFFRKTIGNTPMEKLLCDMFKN
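Format: 1536-well format; test system: GST-NR2E3 and biotin-RetCOR proteins; read-out basis: percent inhibition of TR-FRET ratio; timing: 5 h incubation at 4 °C; detection: time-resolved FRET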
NR2E3 ag-2: agonists of human NR2E3 nuclear receptor. CHO-S Gal4-NCOR/VP16-NR2E3 two-hybrid, luciferase. AID 602229. 360,000 tested, 0.35% active. Q9Y5X4. inhibition of corepressor binding, % at 3.98 µM;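 active means inhibition above the mean of all tested compounds plus 3 SD, cut at about 70% in these data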;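 further: 0% = DMSO with NR2E3 transfected cells and 100% = cells lacking NR2E3 construct; higher means lower luciferase signal from less NR2E3 corepressor binding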
rCAG RNA binder: binds r(CAG) RNA repeats; r(CAG) RNA repeat, TO-PRO-1 dye displacement fluorescence; inhibition, % at 3 µM; 370,000 tested, 1.3% active;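 active means inhibition above the plate cutoff, the mean of all test compounds on that plate plus 3 SD, cut at about 35% in these data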;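 further: 0% = DMSO alone and 100% = 100 µM mitoxantrone as full dye displacement; higher means more dye released from RNA so lower well fluorescence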
PG9 Ab binder: PG9 antibody binding by small molecule; TR-FRET gp120-PG9 antibody binding; inhibition, % at 6.7 µM; 360,000 tested, 0.43% active; AID 624416; in the data active means inhibition above about 8.5%
NR1D1 modulator: modulators of human Rev-erb alpha DNA binding | P20393 | Rev-erbα–FITC-DNA binding, fluorescence polarization, 90 min | activity, % at 10 µM | 370,000 tested, 0.79% active | AID 1259318;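 active means activity above about 14%, limit read from the data; passing the limit was not always enough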;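 further: 0% = DMSO wells with 35 nM protein and 100% = DMSO wells with 750 nM protein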
rCAG binder conf: r(CAG) RNA repeat binding, confirmation; shares compounds with rCAG RNA binder; TO-PRO-1 dye displacement fluorescence; inhibition, % at 3 µM; 4,300 tested, 70% active; AID 652065;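 active means inhibition above a per-plate cutoff, the mean inhibition of sample wells plus 3 SD, cut at about 35% in these data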;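 further: loss of TO-PRO-1 fluorescence as compound displaces dye from 1x1 AA loop RNA; 0% = DMSO only wells and 100% = 100 µM mitoxantrone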
dCAG dye counter: disrupts DNA CAG TO-PRO-1 complex, flagging rCAG hits. 4,300 tested, 94% active. AID 652068. inhibition, % at 3 µM. shares compounds with rCAG RNA binder. d(CAG) DNA oligo TO-PRO-1 dye displacement, fluorescence;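 active means inhibition above its plate's cutoff, the mean test-well inhibition plus 3 SD, cut at about 4.8% in these data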;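 further: 0% = DNA dye mix with DMSO and 100% = 100 µM mitoxantrone; hits displace the dye from DNA and so lower well fluorescence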
dCAG dye DR: DNA CAG dye complex inhibition, dose response counter-screen | shares compounds with rCAG RNA binder | DNA CAG/GTC duplex TO-PRO-1 dye displacement fluorescence | IC50, µM | 250 tested, 20% active | AID 686960; in the data active means IC50 below about 10 µM
* hit, by the source's call; i = inactive; x = no result given; ! = not active in a repeat.

SMILES	NR2E3 ag-1	NR2E3 ag-2	rCAG RNA binder	PG9 Ab binder	NR1D1 modulator	rCAG binder conf	dCAG dye counter	others
O=C(NNC(=O)c1cc2ccccc2cc1O)Nc1ccccc1F	2	-37	41*	-1	-5	22	7.2*
O=C(OCC(=O)N1N=C(c2ccc(Cl)cc2)CC1c1ccco1)c1ccco1 (stereo not given)	1	-15	-4	-1	3	x	x
O=C1NC(=Nc2ccccc2Cl)S/C1=C\c1cccc([N+](=O)[O-])c1O	1	0	89*	-1	-3	70*	33*	dCAG dye DR=i
CCOc1cc(Br)cc(/C=C2\SC(=Nc3ccccc3)NC2=O)c1O	4	-24	67*	1	2	83*	47*
COc1ccccc1NC(=O)c1[nH]c(C)c(C(C)=O)c1C	2	7	2	-1	5	x	x
COc1ccccc1Cc1c(-c2ccc(C)cc2)nc2ccc(C)cn12	x	x	5	1	0	x	x
O=C(O)CC/C(=C\c1ccccc1[N+](=O)[O-])c1nc2ccccc2s1	3	-27	19	0	-2	x	x
CCNC(=O)C1(C)CCCN(C(=O)c2cc(OC)ccc2Br)C1 (stereo not given)	x	9	2	-3	-5	x	x
Cc1nc(NS(=O)(=O)c2ccccc2)sc1C(=O)NN	3	7	83*	1	1	9	4
Nc1ncnc(N)c1N=Nc1ccccc1	x	22	-1	-9	13	x	x
CN1CCN(S(=O)(=O)c2cccc(C(=O)Nc3sc4c(c3-c3nc5ccccc5[nH]3)CCCC4)c2)CC1	0	-58	38*	0	0	29	20*
Cc1ccc(NC(=O)c2ccc(NCCN)c([N+](=O)[O-])c2)cc1Cl	2	-5	38*	1	2	22	-2
O=C(O)c1cccc(S(=O)(=O)Nc2ccc(OCc3ccccc3)cc2)c1	1	-16	41*	-2	2	17	4
O=C(CSc1nnc(COc2ccccc2)n1-c1ccc(Cl)cc1)Nc1ccccc1-c1ccccc1	x	x	7	x	1	x	x
Cc1noc(NS(=O)(=O)c2ccc(NC(=O)CSc3nc4c(cc3C#N)CCCC4)cc2)c1C	-2	-7	41*	-1	4	33	11*
C=C/C(C)=C/C[C@H]1C(=C)CCC2[C@](C)(C(=O)O)CCC[C@@]21C (stereo not given in full)	1	10	x	x	x	x	x
CCOC(=O)Cn1c(=NC(=O)C(C)(C)C)sc2cc([N+](=O)[O-])ccc21	-4	-33	0	1	-1	x	x
O=C(CSc1nnc(SCc2cccc3ccccc23)s1)Nc1ccc(S(=O)(=O)Nc2nccs2)cc1	x	x	80*	x	-2	77*	43*
O=C(Nc1cccc(S(=O)(=O)NC2=NCCC2)c1)c1cnc(Cl)c(Cl)c1	4	-1	4	-3	-5	x	x
Cc1ccc(NC(=O)C2CCCN2C(=O)c2cccs2)cc1C (stereo not given)	1	4	1	0	-13	x	x
Cc1cccc(OCC(=O)Nc2cc(NC(=O)COc3cccc(C)c3)cc(C(=O)O)c2)c1	2	1	63*	-2	-6	61*	22*
COc1cccc(OCC(=O)Nc2ccncc2)c1	0	-40	-1	-1	-4	x	x
O=C(N/N=C/c1cc(Br)c(O)c(Br)c1)c1cc2c(ccc3ccccc32)o1	x	-30	96*	-1	-8	78*	46*
CCOC(=O)c1ccccc1NC(=O)COC(=O)C(CC)Oc1ccccc1 (stereo not given)	x	-10	2	0	-5	x	x
CCc1c(C)sc2nc3c(C(=O)N4CCOCC4)cc(C(=O)c4ccccc4O)cn3c(=O)c12	2	-2	8	1	-1	x	x
SMILES	NR2E3 ag-1	NR2E3 ag-2	rCAG RNA binder	PG9 Ab binder	NR1D1 modulator	rCAG binder conf	dCAG dye counter	others
COC(=O)c1cc(C(=O)OCC(=O)N2CCCCC2)cc([N+](=O)[O-])c1	x	-12	-2	-2	-1	x	x
CC(=O)C(=Cc1ccc(Cl)cc1)C(=O)c1ccccc1	x	9	1	-1	-7	x	x
Cc1ccc(C)c2c1[nH]c1ccc([N+](=O)[O-])cc12	1	-7	40*	0	4	30	14*
Nc1nc(SCc2nnc(SCC(=O)O)n2-c2ccccc2)nc2sc3c(c12)CCCC3	3	3	61*	1	4	69*	23*	dCAG dye DR=>30
Cc1cc(N2CCN(CC(C)(C)O)C[C@H]2C)ccc1N1CCN(CC(C)(C)O)[C@@H](C)C1	x	x	2	1	-7	x	x
COc1ccccc1CNC(=O)c1cccc(S(=O)(=O)N2CCCC2)c1	x	2	-5	-1	0	x	x
Cc1cccc(C)c1N1C(=O)c2ccccc2NC(=O)C1C(=O)NCc1ccco1 (stereo not given)	x	x	5	-3	-5	x	x
CC(C)c1nn2c(N)c(/C=C3\C=Nc4ccccc43)c(=O)nc2s1	2	-18	40*	-2	-2	41*	10*
Cc1cc(C)c2nc(-c3ccccc3)ccc2c1	x	-82	1	0	0	x	x
Cc1ccccc1Cn1c(C)c(C(=O)NCC(C)C)sc1=O	x	0	0	-1	-6	x	x
COc1ccc(S(=O)(=O)NC(=O)C2(C)CCN2C(=O)C2(c3ccc(Cl)cc3)CCC2)cc1 (stereo not given)	x	-4	46*	2	1	35*	6.4*
O=C(CSc1ncnc2nc[nH]c12)Nc1nnc(SCc2ccc(Cl)c(Cl)c2)s1	1	-40	42*	-2	-3	61*	24*
Cc1noc(NS(=O)(=O)c2ccc(NC(=O)/C=C/c3ccc(Cl)cc3Cl)cc2)c1C	x	-23	25	-1	1	x	x
CC1CCCC(NC(=O)Cn2c(Cl)nc3c2c(=O)n(C)c(=O)n3C)C1C (stereo not given)	x	-5	2	0	-3	x	x
O=C(CCN1C(=O)S/C(=C\c2ccc(F)cc2)C1=O)Nc1ccc(O)cc1C(=O)O	0	-27	49*	-1	-1	28	6.8*
O=C(N/N=C/c1cccnc1)c1cc2c(ccc3ccccc32)o1	-3	-11	7	-1	-3	x	x
O=C(NNC(=S)Nc1ccc(Br)cc1)c1ccc(N2CCOCC2)c([N+](=O)[O-])c1	1	-4	73*	-1	4	67*	28*
